Our source for the IC50 values is ChEMBL document CHEMBL1221348, “1,2,3-triazole analogs of combretastatin A-4 as potential microtubule-binding agents” (Bioorg Med Chem, 2010).

In one assay the test system is K562. As to the kind of experiment: Cytotoxicity against human K562 cells after 5 days by MTT assay. Type of assay: functional, cell-based. Conditions: K562, 120 h. Put shortly: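 K562 human chronic myelogenous leukemia cells were grown in antibiotic-free RPMI with 10% v/v FCS and plated at 40,000 cells/mL. Drug was dissolved in DMSO and serially diluted in medium, with a drug-free control. Plates were incubated 5 days at 37 °C in 5% CO2. MTT was added for 3 h and the formazan dissolved in DMSO. OD was read at 540 and 690 nm to derive the growth-inhibitory dose.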
(In general: Formazan colour is commonly taken as a measure of viable cells.)

A further assay concerns the target Tubulin (Sus scrofa, UniProt P02554+P02550). The assay is described as follows: Inhibition of pig tubulin polymerization. Type of assay: protein assay. An outline of the steps:
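Porcine brain tubulin (11 mg/mL stock) was used in Mes buffer (0.1 M Mes, 1 mM EGTA, 0.5 mM MgCl2, pH 6.6) with GTP (5 mM stock) and drug in DMSO. The plate was prechilled 30 min at 4 °C. Absorbance at 350 nm was recorded at ambient temperature for 60 min against buffer+drug blanks. IC50 was taken graphically as percent of untreated control assembly.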

`COc1ccc(Cn2nncc2-c2cc(OC)c(OC)c(OC)c2)cc1`: in the assay with K562, the IC50 turned out to be 8.66 µM.

With `COc1ccc(Cn2nncc2-c2cc(OC)c(OC)c(OC)c2)cc1Br`, in the assay on K562, the IC50 was above 10 µM.

For the compound `COc1ccc(Cn2nncc2-c2cc(OC)c(OC)c(OC)c2)cc1O`, in the assay with K562, inhibition was half-maximal at 1.83 µM (IC50).

For `COc1ccc(Cn2nncc2-c2cc(OC)c(OC)c(OC)c2)cc1[N+](=O)[O-]`, in the assay with K562, the IC50 is above 10 µM.

For `COc1ccc(Cn2nncc2-c2cc(OC)c(OC)c(OC)c2)cc1N`, the IC50 in the assay with K562 was 0.73 µM; against Tubulin, above 20 µM.

As to `COc1ccc(-c2cnnn2Cc2cc(OC)c(OC)c(OC)c2)cc1`, the IC50 in the assay with K562 stood at 5.56 µM.

In the case of `COc1ccc(-c2cnnn2Cc2cc(OC)c(OC)c(OC)c2)cc1Br`, the 50% inhibitory concentration (IC50) in the assay with K562 is above 10 µM.

Take `COc1ccc(-c2cnnn2Cc2cc(OC)c(OC)c(OC)c2)cc1O`: the IC50 with K562 was 0.53 µM.

In the assay on K562, `COc1ccc(-c2cnnn2Cc2cc(OC)c(OC)c(OC)c2)cc1[N+](=O)[O-]` displayed an IC50 above 10 µM.

For `COc1ccc(-c2cnnn2Cc2cc(OC)c(OC)c(OC)c2)cc1N`, the IC50 is 0.38 µM with K562 and above 20 µM at Tubulin.

Consider `COc1ccc(-n2cc(-c3cc(OC)c(OC)c(OC)c3)nn2)cc1Br`, for which, in the assay with K562, the IC50 is above 10 µM.

In the case of `COc1ccc(-n2cc(-c3cc(OC)c(OC)c(OC)c3)nn2)cc1[N+](=O)[O-]`, the IC50 with K562 was above 10 µM.

In the assay with K562, `COc1ccc(-n2cc(-c3cc(OC)c(OC)c(OC)c3)nn2)cc1N` gave an IC50 above 10 µM.

In the assay on K562, `COc1ccc(-c2cn(-c3cc(OC)c(OC)c(OC)c3)nn2)cc1Br` had a concentration for half-maximal inhibition (IC50) above 10 µM.

`COc1ccc(Cn2cc(-c3cc(OC)c(OC)c(OC)c3)nn2)cc1` gave a half-inhibitory concentration (IC50) in the assay on K562 above 10 µM.

In the case of `COc1ccc(Cn2cc(-c3cc(OC)c(OC)c(OC)c3)nn2)cc1Br`, in the assay on K562, the IC50 is above 10 µM.

`COc1ccc(Cn2cc(-c3cc(OC)c(OC)c(OC)c3)nn2)cc1O` had an IC50 in the assay with K562 above 10 µM.

Regarding `COc1ccc(Cn2cc(-c3cc(OC)c(OC)c(OC)c3)nn2)cc1[N+](=O)[O-]`, in the assay on K562, the IC50 was above 10 µM.

In the assay on K562, `COc1ccc(Cn2cc(-c3cc(OC)c(OC)c(OC)c3)nn2)cc1N` gave an IC50 above 10 µM.

As for `COc1ccc(-c2cn(Cc3cc(OC)c(OC)c(OC)c3)nn2)cc1`, in the assay on K562, the half-inhibitory concentration (IC50) was above 10 µM.

As for `COc1ccc(-c2cn(Cc3cc(OC)c(OC)c(OC)c3)nn2)cc1Br`, the concentration for half-maximal inhibition (IC50) in the assay on K562 was above 10 µM.

In the assay with K562, `COc1ccc(-c2cn(Cc3cc(OC)c(OC)c(OC)c3)nn2)cc1O` showed an IC50 above 10 µM.

In the assay on K562, `COc1ccc(-c2cn(Cc3cc(OC)c(OC)c(OC)c3)nn2)cc1[N+](=O)[O-]` registered an IC50 above 10 µM.

`COc1ccc(-c2cn(Cc3cc(OC)c(OC)c(OC)c3)nn2)cc1N` registered an IC50 with K562 above 10 µM.

Regarding `COc1ccc(-c2cn(-c3cc(OC)c(OC)c(OC)c3)nn2)cc1`, in the assay on K562, the 50% inhibitory concentration (IC50) was above 10 µM.

`COc1ccc(-n2cc(-c3cc(OC)c(OC)c(OC)c3)nn2)cc1`: the concentration for half-maximal inhibition (IC50) with K562 was above 10 µM.

`COc1ccc(-n2cc(-c3cc(OC)c(OC)c(OC)c3)nn2)cc1O`: the results for the IC50 in the assay with K562 and at Tubulin were 3.2 µM and above 20 µM, respectively.

`COc1ccc(-c2cn(-c3cc(OC)c(OC)c(OC)c3)nn2)cc1O` showed a concentration for half-maximal inhibition (IC50) in the assay with K562 above 10 µM.

`COc1ccc(-c2cn(-c3cc(OC)c(OC)c(OC)c3)nn2)cc1[N+](=O)[O-]`: in the assay on K562, the IC50 was above 10 µM.

On Tubulin, `COc1ccc(-c2cn(-c3cc(OC)c(OC)c(OC)c3)nn2)cc1N` gave an IC50 above 20 µM.

What is called IC50 is the midpoint of a concentration-inhibition curve.
